Type in all cases: functional
One assay relates to Streptococcus pyogenes. In words: In vitro antibacterial activity against gram positive Streptococcus pyogenes 930. An outline of the steps:
(§1)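 Agar dilution MIC determination following the National Committee for Clinical Laboratory Standards recommendations.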

Assay [1] relates to Staphylococcus aureus. The assay can be described thus: In vitro antibacterial activity against gram-positive Staphylococcus aureus NCTC 10649M. An outline of the steps:
as §1

For the next assay, the system named is Enterococcus faecium. The assay can be described thus: In vitro antibacterial activity against gram-positive Enterococcus faecium ATCC 8043. An outline of the steps:
as §1

Assay [2] has as its system Staphylococcus aureus. In words: In vitro antibacterial activity against gram-positive Staphylococcus aureus 1775. The method, boiled down: as §1
A further assay concerns Escherichia coli. The assay can be described thus: In vitro antibacterial activity against gram negative Escherichia coli KNK 437. The method, boiled down: as §1
The test system of assay [3] is Pseudomonas aeruginosa. The assay can be described thus: In vitro antibacterial activity against gram negative P. aeruginosa DPHP 5263. The method, boiled down:
as §1

The test system of the next assay is Burkholderia cepacia. The assay can be described thus: In vitro antibacterial activity against gram negative Pseudomonas cepacia 2961. An outline of the steps: as §1
Assay [4] deals with Pseudomonas aeruginosa. The assay can be described thus: In vitro antibacterial activity against Gram-negative Pseudomonas aeruginosa 5007. The method, boiled down:
as §1

The mark [5] stands for this setting: Burkholderia cepacia, read-out: MIC.
[6] abbreviates: Streptococcus pyogenes, read-out: MIC.
The mark [7] stands for this setting: Staphylococcus aureus, NCTC 10649, read-out: MIC.
Setting [8] is: Enterococcus faecium, ATCC 8043, read-out: MIC.
The mark [9] stands for this setting: Pseudomonas aeruginosa, read-out: MIC.
[10] abbreviates: Staphylococcus aureus, read-out: MIC.
The mark [11] stands for this setting: Escherichia coli, read-out: MIC.
Setting [12] is: Pseudomonas aeruginosa, DPHP 5263, read-out: MIC.

Values after ≈ are worked out from the molar mass of the structure shown.

As for `Cc1c(N2C[C@@H](N)[C@@H](C3CC3)C2)c(F)cn2c(=O)c(C(=O)O)cc(C3CC3)c12` (stereo in doubt), the MIC with Streptococcus pyogenes turned out to be 0.02 µg/mL (≈ 0.0519 µM); against Staphylococcus aureus [1] it was 0.005 µg/mL (≈ 0.013 µM); against Enterococcus faecium, 0.05 µg/mL (≈ 0.13 µM); against Staphylococcus aureus [2] it was 0.39 µg/mL (≈ 1.01 µM); with Escherichia coli, 0.1 µg/mL (≈ 0.259 µM); against Pseudomonas aeruginosa [3] it was 12.5 µg/mL (≈ 32.4 µM).
In the case of `Cc1c(N2CCCN2C)c(F)cn2c(=O)c(C(=O)O)cc(C3CC3)c12`, the MIC in the assay on Burkholderia cepacia (setting [5]) is 1.56 µg/mL (≈ 4.52 µM); with Streptococcus pyogenes (setting [6]), 0.39 µg/mL (≈ 1.13 µM); with Staphylococcus aureus [1] (setting [7]) it was 0.02 µg/mL (≈ 0.0579 µM); in the assay with Enterococcus faecium (setting [8]), 0.39 µg/mL (≈ 1.13 µM); in the assay with Pseudomonas aeruginosa [4] (setting [9]), 3.1 µg/mL (≈ 8.98 µM); in the assay on Staphylococcus aureus [2] (setting [10]), 3.1 µg/mL (≈ 8.98 µM). For the same molecule, the values for the MIC with Escherichia coli (setting [11]) and in the assay on Pseudomonas aeruginosa [3] (setting [12]) were 3.1 µg/mL (≈ 8.98 µM) and more than 100 µg/mL, respectively.
For the molecule `Cc1c(N2CCCCC2)c(F)cn2c(=O)c(C(=O)O)cc(C3CC3)c12`, the MIC in the assay on Burkholderia cepacia (setting [5]) is 3.1 µg/mL (≈ 9 µM); with Streptococcus pyogenes (setting [6]) it was 0.2 µg/mL (≈ 0.581 µM); in the assay on Staphylococcus aureus [1] (setting [7]), 0.05 µg/mL (≈ 0.145 µM); in the assay on Enterococcus faecium (setting [8]), 0.39 µg/mL (≈ 1.13 µM); in the assay with Pseudomonas aeruginosa [4] (setting [9]), 3.1 µg/mL (≈ 9 µM); in the assay with Staphylococcus aureus [2] (setting [10]), 0.78 µg/mL (≈ 2.26 µM). Also, the results for the MIC in the assay on Escherichia coli (setting [11]) and in the assay with Pseudomonas aeruginosa [3] (setting [12]) were 3.1 µg/mL (≈ 9 µM) and more than 100 µg/mL, respectively.
With `CN[C@H]1CN(c2c(F)cn3c(=O)c(C(=O)O)cc(C4CC4)c3c2C)C[C@@H]1C`, the MIC is 0.78 µg/mL (≈ 2.09 µM) with Burkholderia cepacia (setting [5]); 0.1 µg/mL (≈ 0.268 µM) in the assay on Streptococcus pyogenes (setting [6]); 0.05 µg/mL (≈ 0.134 µM) in the assay on Staphylococcus aureus [1] (setting [7]); 0.2 µg/mL (≈ 0.536 µM) in the assay with Enterococcus faecium (setting [8]); 3.1 µg/mL (≈ 8.3 µM) with Pseudomonas aeruginosa [4] (setting [9]); 0.78 µg/mL (≈ 2.09 µM) in the assay on Staphylococcus aureus [2] (setting [10]). The values for the MIC in the assay on Escherichia coli (setting [11]) and in the assay on Pseudomonas aeruginosa [3] (setting [12]) were 0.2 µg/mL (≈ 0.536 µM) and 12.5 µg/mL (≈ 33.5 µM), respectively.
As for `Cc1c(N2C[C@H]3CCNC[C@@H]3C2)c(F)cn2c(=O)c(C(=O)O)cc(C3CC3)c12`, the minimal inhibitory concentration (MIC) is 0.39 µg/mL (≈ 1.01 µM) with Burkholderia cepacia (setting [5]); 0.05 µg/mL (≈ 0.13 µM) in the assay on Streptococcus pyogenes (setting [6]); 0.05 µg/mL (≈ 0.13 µM) with Staphylococcus aureus [1] (setting [7]); 0.2 µg/mL (≈ 0.519 µM) in the assay with Enterococcus faecium (setting [8]); 0.39 µg/mL (≈ 1.01 µM) in the assay with Pseudomonas aeruginosa [4] (setting [9]); 6.2 µg/mL (≈ 16.1 µM) in the assay with Staphylococcus aureus [2] (setting [10]). Moreover, the MIC worked out at 0.2 µg/mL (≈ 0.519 µM) in the assay with Escherichia coli (setting [11]) and 6.2 µg/mL (≈ 16.1 µM) with Pseudomonas aeruginosa [3] (setting [12]).
As for `Cc1c(N2CC[C@H](NCC(F)(F)F)C2)c(F)cn2c(=O)c(C(=O)O)cc(C3CC3)c12`, the MIC amounted to 3.1 µg/mL (≈ 7.25 µM) in the assay on Burkholderia cepacia (setting [5]); 0.39 µg/mL (≈ 0.912 µM) with Streptococcus pyogenes (setting [6]); 0.02 µg/mL (≈ 0.0468 µM) in the assay with Staphylococcus aureus [1] (setting [7]); 0.39 µg/mL (≈ 0.912 µM) in the assay on Enterococcus faecium (setting [8]); 3.1 µg/mL (≈ 7.25 µM) with Pseudomonas aeruginosa [4] (setting [9]); 0.78 µg/mL (≈ 1.82 µM) in the assay on Staphylococcus aureus [2] (setting [10]). In addition, the MIC with Escherichia coli (setting [11]) is 1.56 µg/mL (≈ 3.65 µM); in the assay on Pseudomonas aeruginosa [3] (setting [12]), more than 100 µg/mL.
For `Cc1c(N2CC[C@@H]3CCNC[C@@H]32)c(F)cn2c(=O)c(C(=O)O)cc(C3CC3)c12`, the MIC in the assay on Burkholderia cepacia (setting [5]) is 3.1 µg/mL (≈ 8.04 µM); with Staphylococcus aureus [1] (setting [7]), 0.05 µg/mL (≈ 0.13 µM); with Enterococcus faecium (setting [8]), 0.2 µg/mL (≈ 0.519 µM); in the assay on Pseudomonas aeruginosa [4] (setting [9]), 0.78 µg/mL (≈ 2.02 µM); with Staphylococcus aureus [2] (setting [10]), 6.2 µg/mL (≈ 16.1 µM); with Escherichia coli (setting [11]) it was 0.39 µg/mL (≈ 1.01 µM). The MIC in the assay on Pseudomonas aeruginosa [3] (setting [12]) came out at 6.2 µg/mL (≈ 16.1 µM).
On to `Cc1c(N2CC[C@H](C)[C@H](N)C2)c(F)cn2c(=O)c(C(=O)O)cc(C3CC3)c12` (stereo in doubt), for which the MIC in the assay with Burkholderia cepacia turned out to be 1.56 µg/mL (≈ 4.18 µM); in the assay on Streptococcus pyogenes, 0.1 µg/mL (≈ 0.268 µM); with Staphylococcus aureus [1], 0.05 µg/mL (≈ 0.134 µM); against Enterococcus faecium, 0.2 µg/mL (≈ 0.536 µM); in the assay on Pseudomonas aeruginosa [4], 0.78 µg/mL (≈ 2.09 µM); against Staphylococcus aureus [2], 1.56 µg/mL (≈ 4.18 µM). In the assay on Escherichia coli, the MIC came out at 0.2 µg/mL (≈ 0.536 µM).
Turning to `Cc1c(N2CCC(O)C2)c(F)cn2c(=O)c(C(=O)O)cc(C3CC3)c12` (stereo not given), the minimal inhibitory concentration (MIC) in the assay with Burkholderia cepacia (setting [5]) turned out to be 0.1 µg/mL (≈ 0.289 µM); in the assay with Staphylococcus aureus [1] (setting [7]), 0.005 µg/mL (≈ 0.0144 µM); in the assay on Enterococcus faecium (setting [8]), 0.05 µg/mL (≈ 0.144 µM); in the assay on Staphylococcus aureus [2] (setting [10]), 0.2 µg/mL (≈ 0.577 µM); with Escherichia coli (setting [11]) it was 0.2 µg/mL (≈ 0.577 µM).
In the case of `Cc1c(N2CCC(CNCCF)C2)c(F)cn2c(=O)c(C(=O)O)cc(C3CC3)c12` (stereo not given), the MIC with Burkholderia cepacia (setting [5]) amounted to 3.1 µg/mL (≈ 7.65 µM); with Streptococcus pyogenes (setting [6]), 0.002 µg/mL (≈ 0.00493 µM); in the assay with Staphylococcus aureus [1] (setting [7]) it was 0.002 µg/mL (≈ 0.00493 µM); with Enterococcus faecium (setting [8]), 0.02 µg/mL (≈ 0.0493 µM); in the assay with Pseudomonas aeruginosa [4] (setting [9]), 0.78 µg/mL (≈ 1.92 µM); in the assay with Staphylococcus aureus [2] (setting [10]), 0.1 µg/mL (≈ 0.247 µM). Further, the MIC turned out to be 0.2 µg/mL (≈ 0.493 µM) with Escherichia coli (setting [11]) and 12.5 µg/mL (≈ 30.8 µM) in the assay with Pseudomonas aeruginosa [3] (setting [12]).
Take `Cc1c(N2C[C@@H]3CCCN[C@@H]3C2)c(F)cn2c(=O)c(C(=O)O)cc(C3CC3)c12`: the minimal inhibitory concentration (MIC) was found to be 1.56 µg/mL (≈ 4.05 µM) in the assay on Burkholderia cepacia (setting [5]); 0.05 µg/mL (≈ 0.13 µM) with Streptococcus pyogenes (setting [6]); 0.02 µg/mL (≈ 0.0519 µM) in the assay on Staphylococcus aureus [1] (setting [7]); 0.1 µg/mL (≈ 0.259 µM) with Enterococcus faecium (setting [8]); 0.39 µg/mL (≈ 1.01 µM) in the assay with Pseudomonas aeruginosa [4] (setting [9]); 0.78 µg/mL (≈ 2.02 µM) in the assay on Staphylococcus aureus [2] (setting [10]). For the same molecule, the MIC with Escherichia coli (setting [11]) is 0.1 µg/mL (≈ 0.259 µM).
Turning to `Cc1c(N2C[C@@H](N)[C@H](C3CC3)C2)c(F)cn2c(=O)c(C(=O)O)cc(C3CC3)c12` (stereo in doubt; 3t), the MIC in the assay with Burkholderia cepacia (setting [5]) amounted to 0.78 µg/mL (≈ 2.02 µM); with Streptococcus pyogenes (setting [6]), 0.05 µg/mL (≈ 0.13 µM); in the assay with Staphylococcus aureus [1] it was 0.01 µg/mL (≈ 0.0259 µM); in the assay on Enterococcus faecium (setting [8]), 0.1 µg/mL (≈ 0.259 µM); in the assay on Pseudomonas aeruginosa [4] (setting [9]), 0.78 µg/mL (≈ 2.02 µM); with Staphylococcus aureus [2] (setting [10]) it was 0.78 µg/mL (≈ 2.02 µM). Besides, the MIC came to 0.1 µg/mL (≈ 0.259 µM) in the assay on Escherichia coli (setting [11]) and 6.2 µg/mL (≈ 16.1 µM) in the assay with Pseudomonas aeruginosa [3] (setting [12]).
Regarding `Cc1c(N2C[C@@H]3OCC[C@]3(CN)C2)c(F)cn2c(=O)c(C(=O)O)cc(C3CC3)c12`, the MIC in the assay with Burkholderia cepacia (setting [5]) worked out at 3.1 µg/mL (≈ 7.72 µM); in the assay with Staphylococcus aureus [1] (setting [7]) it was 0.005 µg/mL (≈ 0.0125 µM); with Enterococcus faecium (setting [8]) it was 0.05 µg/mL (≈ 0.125 µM); in the assay with Pseudomonas aeruginosa [4] (setting [9]) it was 0.39 µg/mL (≈ 0.972 µM); in the assay with Staphylococcus aureus [2] (setting [10]) it was 0.78 µg/mL (≈ 1.94 µM); in the assay with Escherichia coli (setting [11]), 0.2 µg/mL (≈ 0.498 µM). Moreover, the MIC in the assay on Pseudomonas aeruginosa [3] (setting [12]) was found to be 6.2 µg/mL (≈ 15.4 µM).

For the origin of these results see ChEMBL document CHEMBL1132437, “Synthesis and antimicrobial activity of 4H-4-oxoquinolizine derivatives: consequences of structural modification at the C-8 position” (1999).
